Sampled rows, rich in hits. Any-hit rate of the full collection: about 1.3%.
TMEM16A inh: blocks the mouse calcium-activated chloride channel TMEM16A; Q8BHY3; HEK293 TMEM16A/YFP iodide influx fluorescence, ionomycin; normalized B-score (activity score, 25-100; higher = stronger inhibition) at 10 µM; hit rate 1.2% among 310,000;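 active = ratio plate-corrected score three or more library SD toward inhibition, starting fluorescence score within five deviations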;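 also: score derived from kinetic fluorescence span divided by baseline fluorescence per well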
ANO1 activ: activators or potentiators of mouse TMEM16A chloride channel; Q8BHY3; HEK293 TMEM16A/YFP-H148Q/I152L, iodide quench fluorescence; hits give low values; B-score at 10 µM; hit rate 0.3% among 340,000;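 active = fluorescence-ratio B-score plate-corrected deviation score at least 3 library SD below zero, with starting fluorescence score within 5 deviations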;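 also: channel opened by trigger with iodide after compound preincubation; score built on the fluorescence ratio of max minus min over baseline; more negative score means more quench and so TMEM16A activation or potentiation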
DAGLB inhibitor: diacylglycerol lipase beta (human) inhibition; hit rate 0.059% among 340,000; Q8NCG7; inhibition, % at 5.17 µM; HEK293T DAGLB membrane lysate, EnzChek fluorogenic substrate; in the data active = inhibition above about 34%;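 also: 0% = enzyme with vehicle and 100% = wells lacking enzyme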
Target sequence (Q8NCG7 whole entry, looked up): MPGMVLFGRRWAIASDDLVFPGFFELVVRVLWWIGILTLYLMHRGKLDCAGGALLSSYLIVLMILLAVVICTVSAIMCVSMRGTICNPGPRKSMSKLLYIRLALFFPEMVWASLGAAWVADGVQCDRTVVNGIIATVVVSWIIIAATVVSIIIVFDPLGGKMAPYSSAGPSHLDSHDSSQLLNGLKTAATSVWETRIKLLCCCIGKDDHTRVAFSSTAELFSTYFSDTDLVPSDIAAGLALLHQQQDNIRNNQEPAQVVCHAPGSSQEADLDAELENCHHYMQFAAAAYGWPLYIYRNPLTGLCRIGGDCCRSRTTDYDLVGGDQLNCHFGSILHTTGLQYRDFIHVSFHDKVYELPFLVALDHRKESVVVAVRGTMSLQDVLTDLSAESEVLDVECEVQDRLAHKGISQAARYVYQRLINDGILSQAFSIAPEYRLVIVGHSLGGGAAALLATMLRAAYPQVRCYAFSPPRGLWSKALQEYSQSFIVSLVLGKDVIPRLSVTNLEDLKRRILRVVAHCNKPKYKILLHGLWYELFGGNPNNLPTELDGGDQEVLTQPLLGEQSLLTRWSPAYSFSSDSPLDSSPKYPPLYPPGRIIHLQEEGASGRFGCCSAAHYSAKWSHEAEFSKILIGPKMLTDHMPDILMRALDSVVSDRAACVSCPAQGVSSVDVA
MT1-MMP act inh: blocks activation of human MT1-MMP. P50281. HT1080 RFP-PRO-GFP cells, GFP/RFP ratio fluorescence, overnight; percent of plate control window, DMSO zero. GFP/RFP ratio change, % at 20 µM. hit rate 0.061% among 360,000. AID 651647;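 active = GFP/RFP ratio change of at least 30% with cell ATP level not reduced by more than half and red fluorescence within 50% of control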
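Compound: 20 µM single dose, 1% DMSO / System: HT1080 RFP-PRO-GFP cells / Controls: DMSO and RFP-L50D-GFP cell wells / Read-out basis: GFP/RFP fluorescence ratio / Schedule: overnight compound exposure at 37 °C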
TMEM16A reconf: reconfirmed blocker of mouse TMEM16A calcium-activated chloride channel | shares compounds with TMEM16A inh | HEK293 TMEM16A/YFP-H148Q, iodide quench fluorescence; ionomycin added to raise cell calcium | inhibition, % at 10 µM | hit rate 39% among 2,300 | AID 652189;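 active = mean duplicate percent inhibition, scaled so buffer wells are 0 and the reference blocker 100, over three buffer SD above buffer mean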
HEK293 Ca mobil: calcium mobilization counter-screen hit for TMEM16A inhibitor series; shares compounds with TMEM16A inh; TMEM16A/YFP HEK293, Fluo4 calcium mobilization; calcium response (% of ionomycin), % at 10 µM; hit rate 2% among 2,300;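 active = duplicate-averaged calcium signal over 20% of the ionomycin maximum, relative to buffer baseline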;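 also: each well's signal is peak minus trough fluorescence divided by its pre-addition baseline; 0% = buffer wells and 100% = ionomycin wells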
YFP-HEK293 quench: acts in parental YFP-HEK293 cells lacking TMEM16A, counter-screen | YFP ratio F(max-min)/F0 at 10 µM | iodide YFP quench, ionomycin | 2,300 tested, under 10 active | AID 652233 | shares compounds with TMEM16A inh;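 active = yellow fluorescent protein signal ratio exceeding the buffer control mean by over 5 SD of those controls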;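 also: ratio is mean of duplicate wells from kinetic YFP trace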
ClC-1 rat inh: selectivity of TMEM16A inhibitors: inhibition of rat ClC-1 chloride channel; AID 652236; shares compounds with TMEM16A inh; ratio percent, % at 10 µM; 2,300 tested, under 10 active; CHO ClC-1-YFP, iodide influx fluorescence quench; iodide control reads 0, buffer control 100;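 active = duplicate-mean ratio percent above the mean of iodide-only control wells, which defines zero, plus 5 of their SD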;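 also: higher percent means stronger block of ClC-1 iodide influx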
Starred values were filed as active, the others as inactive; i = inactive; . = not tested or not shown.

SMILES | TMEM16A inh | ANO1 activ | DAGLB inhibitor | MT1-MMP act inh | TMEM16A reconf | HEK293 Ca mobil | YFP-HEK293 quench | ClC-1 rat inh
COc1ccc(NC2CCCN(C(=O)COc3ccc(C(C)=O)cc3)C2)cc1 (stereo not given) | . | . | -2 | -4 | . | . | . | .
CCOc1cc(/C=N/NC(=O)CN2CCOCC2)ccc1OCc1ccccc1 | i | i | 0 | 0 | . | . | . | .
CSc1nnc(-c2cc(Br)ccc2N=Cc2c(C)[nH]n(-c3ccccc3)c2=O)c(=O)[nH]1 | i | i | 7 | 1 | . | . | . | .
Oc1ccccc1Nc1nc(NCc2ccco2)c2ccccc2n1 | i | i | 0 | 3 | . | . | . | .
COc1cccc(OC)c1C(=O)OCC(=O)NCC1CCCCC1 | . | . | -3 | -2 | . | . | . | .
COc1ccc(CCNC(=O)N2c3ccccc3Sc3ccccc32)cc1 | 100* | i | -7 | -7 | 53%* | i | -0.87 | -14
Cc1nc(NCCc2ccccc2)c2oc3ccccc3c2n1 | 25* | i | -5 | -2 | i | i | -1 | -24
COc1cc(CN(C)C(=O)C(=O)c2c[nH]c3ccccc23)ccc1O | . | i | 2 | 2 | . | . | . | .
C/C(=N\NC(=S)NCc1ccccc1)c1ccc(Br)cc1 | i | i | -6 | 1 | . | . | . | .
Clc1ccc(CCNc2ncnc3nc[nH]c23)cc1 | 100* | i | 0 | -4 | 36%* | i | -1.2 | -12
CCN(CC)S(=O)(=O)c1ccc(NC(=O)c2ccc(CN3CCOCC3)cc2)cc1 | 100* | i | 0 | 6 | 30%* | i | -1.1 | -8
CCCCOC(=O)Nc1ccc(N2CCCCC2)cc1 | i | i | 1 | 6 | i | i | -1.1 | -4
C[C@H](O)[C@@H]1CN2CCc3c([nH]c4ccccc34)[C@@H]2C[C@@H]1N(C)Cc1cc(Cl)cc(Cl)c1 | . | . | -7 | -7 | . | . | . | .
O=C(Nc1cccc(S(=O)(=O)N2CCCC2)c1)c1ccco1 | . | i | 0 | 4 | . | . | . | .
COc1ccc(CCNC(=O)CCN2C(=O)C(C)Oc3ccc(C)cc32)cc1OC (stereo not given) | 100* | i | 0 | 5 | i | i | -1.2 | -10
Cc1ccc(CNC(=O)CCS(=O)(=O)c2ccc3c(c2)NC(=O)C(C)S3)cc1 (stereo not given) | i | i | -1 | -1 | . | . | . | .
COC(=O)c1ccc(CNC(=O)COC(=O)CC23CC4CC(CC(Br)(C4)C2)C3)cc1 | 25* | i | -1 | 4 | i | i | -0.92 | -12
Nc1ccc(S(=O)(=O)c2ccc(N3CCOCC3)c(N)c2)cc1 | . | . | -1 | -3 | . | . | . | .
Cc1ccc(C2CC2C(=O)NNC(=S)Nc2cccc(Cl)c2)cc1 (stereo not given) | 25* | i | 4 | 6 | 23%* | i | -1 | -13
CCOC(=O)CCSc1nc(C(C)(C)C)cc(C(F)(F)F)c1C#N | 100* | i | -17 | 3 | i | i | -1.2 | -6
Cc1ccccc1OCC(=O)N(Cc1ccc(N(C)C)cc1)C1CCS(=O)(=O)C1 (stereo not given) | 100* | i | -1 | 1 | i | i | -1 | -10
CC1CN(S(=O)(=O)c2ccc(C(=O)Nc3nnc(-c4ccc5c(c4)CCCC5)o3)cc2)CC(C)O1 (stereo not given) | 100* | i | 0 | -8 | 32%* | i | -1 | -14
COc1ccc(C(=O)/C=C/c2cn(CC(O)CN3CCN(C)CC3)c3ccccc23)cc1OC (stereo not given) | i | i | 0 | -44 | i | i | -0.95 | 0
COc1ccc2oc3cc(NCCN(C)C)ccc3c(=O)c2c1 | . | . | . | 5 | . | . | . | .
CNc1nc(SCc2ccccc2Cl)nc2c1CCCC2 | 100* | i | -5 | -4 | 56%* | i | -1.1 | 0
SMILES | TMEM16A inh | ANO1 activ | DAGLB inhibitor | MT1-MMP act inh | TMEM16A reconf | HEK293 Ca mobil | YFP-HEK293 quench | ClC-1 rat inh
Cc1cccc(OCCC(=O)Nc2ccc(C)c(S(=O)(=O)N3CCCCC3)c2)c1 | 25* | i | -11 | 1 | 34%* | i | -1.1 | -13
CC(C)(C)c1ccc(CC(=O)N2CCC2(C)C(=O)NS(=O)(=O)c2ccccc2Cl)cc1 (stereo not given) | . | . | . | -2 | . | . | . | .
COCCN1Cc2cccc(C(=O)NCC3CCN(CC(C)C)C3)c2C1=O (stereo not given) | i | i | -2 | -6 | . | . | . | .
CCOC(=O)c1cnc2ccc(OC)cc2c1Nc1ccc2c(c1)OCCO2 | 100* | i | -3 | -2 | i | i | -1.1 | -14
CCOc1cc2[nH]c(=S)n(Cc3ccc(C(=O)NCC(OC)OC)cc3)c(=O)c2cc1OCC | 100* | i | -2 | 4 | i | i | -1.1 | -6
N#CC1(Cc2ccc(Cl)cc2)c2ccccc2C=CN1C(=O)c1ccccc1 (stereo not given) | 25* | i | -6 | -11 | i | i | -0.98 | -6
Cc1cccc(C)c1OCc1cc(C(=O)N2CCC(c3ccncc3)CC2)no1 | 25* | i | -2 | -1 | 21%* | i | -1 | -22
O=C(Nc1ccc(F)cc1F)N1CCCN(c2ccc(C(F)(F)F)cn2)CC1 | 25* | i | -3 | 6 | 18%* | i | -1.1 | 1
CCN(CC)S(=O)(=O)c1cc(NC(=O)COC(=O)CCC(=O)c2cccs2)ccc1C | 25* | i | -4 | -2 | 24%* | i | -0.97 | -10
O=C(Nc1ccc2c(c1)OCO2)C1CCN(Cc2cnn(-c3ccccc3)c2-n2cccc2)CC1 | 100* | i | 1 | 2 | i | i | -1.1 | -11
CC(C)(C)C1CCc2c(sc(NC(=O)C3CC=CCC3C(=O)O)c2C#N)C1 (stereo not given) | 100* | i | 23 | 2 | 21%* | i | -1.1 | -20
COc1cc2c(cc1OC)CN(C(=O)CCNC(=O)c1ccccc1Cl)CC2 | . | i | -2 | 2 | . | . | . | .
CCSc1nnc(NC(=O)Cc2ccc(OC)c(OC)c2)s1 | 100* | i | -2 | -1 | i | i | -0.86 | -13
COC(=O)c1cc(CSc2nc3ccccc3c(=O)n2C)oc1C | 100* | i | -4 | -5 | 34%* | i | -1.1 | -12
Cc1cccc(-n2c(C)nc3cc(C(=O)N4CCOCC4)ccc32)c1 | i | i | -1 | -2 | . | . | . | .
Clc1ccc(Cn2ncc3c(N4CCN(c5ccccc5)CC4)ncnc32)cc1 | . | . | . | -26 | . | . | . | .
Cc1cc(Cl)ccc1OCc1nc(-c2ccc(O)cc2)n[nH]1 | 25* | i | -6 | 4 | 26%* | i | -0.98 | -16
Cc1ccccc1-n1nc2c(c1NC(=O)c1cc3ccccc3oc1=O)CS(=O)(=O)C2 | 25* | . | . | . | i | i | -1.3 | -8
N#Cc1ccsc1NC(=O)c1cnccn1 | i | i | -3 | . | . | . | . | .
COCCNC(=O)c1ccc(CN2CCC(Cc3ccccc3)CC2)cc1 | i | i | -2 | 1 | . | . | . | .
O=C(CCN1C(=O)/C(=C\C=C\c2ccccc2)SC1=S)Nc1cccc(C(=O)O)c1 | i | i | 11 | 4 | . | . | . | .

From PubChem
